Measured values of several laboratories.
Protocols differ between the studies behind these lines.
Target: Cyclin-dependent kinase-like 2 (CDKL2, Homo sapiens, UniProt Q92772)
Sequence (Q92772 1-493, as in one of the studies): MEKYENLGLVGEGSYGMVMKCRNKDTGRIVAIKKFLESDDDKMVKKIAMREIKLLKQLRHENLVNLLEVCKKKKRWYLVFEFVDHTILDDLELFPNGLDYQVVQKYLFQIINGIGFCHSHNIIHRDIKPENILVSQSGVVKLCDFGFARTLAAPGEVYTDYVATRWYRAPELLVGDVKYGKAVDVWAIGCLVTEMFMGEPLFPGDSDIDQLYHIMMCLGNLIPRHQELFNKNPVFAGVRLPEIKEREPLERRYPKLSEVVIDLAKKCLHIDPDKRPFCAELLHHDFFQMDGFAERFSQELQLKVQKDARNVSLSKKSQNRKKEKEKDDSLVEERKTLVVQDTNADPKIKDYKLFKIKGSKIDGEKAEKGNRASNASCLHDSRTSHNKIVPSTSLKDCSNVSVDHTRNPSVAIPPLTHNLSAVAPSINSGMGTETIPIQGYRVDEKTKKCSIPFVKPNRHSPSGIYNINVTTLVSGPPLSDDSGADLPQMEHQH

C[C@@H]1CCN(c2nccc(-c3cnn4ncccc34)n2)C1 — remaining binding (binding; 1 µM): 99%
O=C(c1ccc(Nc2ncc(Cl)c(-c3cc4ccccc4s3)n2)cc1)N1CCC(N2CCCC2)CC1 — remaining binding (binding, competition with immobilised ligand; 1 µM): 2.4%
COc1ccnn2ncc(-c3ccnc(N(C)C)n3)c12 — remaining binding (binding; 1 µM): 91%
O=C(Nc1c[nH]nc1C(=O)NC1CCNCC1)c1cc(F)cc(F)c1 — remaining binding (binding, competition with immobilised ligand; 1 µM): 89%
CN(c1ccnc(CNc2nc(Nc3ccc4c(c3)CC(=O)N4)ncc2C(F)(F)F)n1)S(C)(=O)=O — remaining binding (cell-free assay, competition with immobilised ligand; 1 µM): 84%
COc1cnc(Nc2cccc(S(N)(=O)=O)c2)nc1N1CCN(c2ccccc2)CC1 — remaining binding (binding, competition with immobilised ligand; 1 µM): 100%
N[C@@H]1CCN(c2nccc(-c3cnn4ncccc34)n2)C1 — remaining binding (binding; 1 µM): 100%
c1cncc(-c2cccc(Nc3nccc(NC4CCCCC4)n3)c2)c1 — remaining binding (binding, competition with immobilised ligand; 10 µM): 64%
O=C(NCCCN1CCOCC1)c1ccc(Nc2ncc(Cl)c(-c3ccc(Cl)s3)n2)cc1 — remaining binding (binding, competition with immobilised ligand; 1 µM): 19%
C[C@H](c1ccnc(Nc2nc3ccc(-c4cc(N(C)C)ncn4)cc3[nH]2)c1)N1CCN(C(=O)CC(F)(F)F)CC1 — remaining binding (binding, competition with immobilised ligand; 0.1 µM): 100%
C[C@@H](c1ccc(-n2cnc3c(N)ncnc32)cc1)N1CCc2nn(C)c(Cc3ccccc3)c2C1=O — remaining binding (binding, competition with immobilised ligand; 0.1 µM): 67%
CN(C)c1nccc(-c2cnn3ncccc23)n1 — remaining binding (binding; 1 µM): 100%
CO[C@@H](C)c1c(Nc2ccc([C@@H](N(C)C(=O)C3CCS(=O)(=O)CC3)C(F)(F)F)cc2)cnc2cc(Cl)nn12 — remaining binding (cell-free assay, competition with immobilised ligand; 1 µM): 88%
F[C@@H]1CCN(c2nccc(-c3cnn4ncccc34)n2)C1 — remaining binding (binding; 1 µM): 100%
CC(=O)N1CCC(c2ccc(C(=O)NC3=NCCN3)cc2C(F)(F)F)CC1 — remaining binding (cell-free assay, competition with immobilised ligand; 1 µM): 100%
CC1CCCN1c1nccc(-c2cnn3ncccc23)n1 (stereo not shown) — remaining binding (binding; 1 µM): 100%
CS(=O)(=O)N1CCCC(NC(=O)[C@H](CCC2CCCCC2)NC(=O)c2ccc(CNC(=O)c3cnc4ccccn34)cc2)C1 (stereo partly shown) — remaining binding (cell-free assay, competition with immobilised ligand; 0.1 µM): 85%
CN(CCCC(F)(F)F)c1nccc(-c2cnn3ncccc23)n1 — remaining binding (binding; 1 µM): 100%
Cc1nc(Cc2cccc(C(F)(F)F)c2)sc1-c1ccc(C(N)=O)nc1 — remaining binding (binding, competition with immobilised ligand; 1 µM): 92%
O=C(c1ccc(Nc2ncc(Cl)c(-c3ccc(Cl)s3)n2)cc1)N1CCC(N2CCCC2)CC1 — remaining binding (binding, competition with immobilised ligand; 1 µM): 2.3%
FC(F)(F)Oc1cccc(-c2cnc3ccc(-c4ccncc4)nn23)c1 — remaining binding (cell-free assay, competition with immobilised ligand; 5 µM): 67%
Cn1cc(Cl)c2c(Oc3c(F)cc(Nc4cc(Cl)nc(N)n4)cc3F)ccnc21 — remaining binding (cell-free assay, competition with immobilised ligand; 0.1 µM): 100%
